A selection: hits, their analogues and other compounds. The true share with any hit is near 3.7%.
TAAR1 antagonist: human TAAR1 antagonism. Q96RJ0. CHO RD-HGA16 TAAR1, Fluo-8 calcium fluorescence, antagonist. inhibition, % at 3 µM. actives 1.5% (n = 360,000);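 active = inhibition above a per-plate cutoff, the mean inhibition of test compounds on that plate plus 3 SD, cut at about 49% in these data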;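 also: 0% = DMSO plus EC80 beta-PEA response and 100% = DMSO alone without agonist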
Target sequence (Q96RJ0 whole entry, looked up): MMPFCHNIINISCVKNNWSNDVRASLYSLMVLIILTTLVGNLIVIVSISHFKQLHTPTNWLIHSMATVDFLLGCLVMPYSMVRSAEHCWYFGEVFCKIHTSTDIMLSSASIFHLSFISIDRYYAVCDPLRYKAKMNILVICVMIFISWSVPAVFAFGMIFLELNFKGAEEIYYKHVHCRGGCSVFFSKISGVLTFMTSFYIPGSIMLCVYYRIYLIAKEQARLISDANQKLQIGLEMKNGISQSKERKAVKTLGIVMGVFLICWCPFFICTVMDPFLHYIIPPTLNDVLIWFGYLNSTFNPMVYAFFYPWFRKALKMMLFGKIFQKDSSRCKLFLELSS
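Assay system: CHO-derived RD-HGA16 cells stably expressing human TAAR1 plus Gα16. Timing: 140 s kinetic read after compound, 140 s after agonist. Technique: kinetic Fluo-8 calcium fluorescence measurement. Measure: % inhibition of agonist calcium response.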
TAAR1 ag: agonists of human TAAR1; Q96RJ0; CHO RD-HGA16 TAAR1, Fluo-8 calcium fluorescence; vehicle wells 0%, saturating PEA agonist 100%; activation, % at 3 µM; actives 0.99% (n = 360,000);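 active = activation above the mean activation of all test compounds in the run plus 3 SD, cut at about 38% in these data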
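System: CHO RD-HGA16 cells carrying human TAAR1 plus Gα16; Incubation: 17-24 h seeding, 75 min 37 °C dye, 30 min RT; Measured by: Fluo-8 fluorescence, 5 s baseline then 140 s kinetic read; Control set: DMSO and PEA EC100; Replication: single well for each compound.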
NS3 helicase inh: HCV NS3 helicase inhibition. NS3 helicase DNA unwinding, Cy5 molecular beacon fluorescence. inhibition, % at 10.9 µM. actives 0.56% (n = 290,000). AID 1800;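 active = inhibition above the mean of all tested compounds plus 3 SD, set per campaign, cut at about 35% in these data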;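 also: 0% = DMSO wells and 100% = thioflavine S control wells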
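Assay system: hepatitis C virus NS3 helicase domain fragment enzyme. Also added: annealed dual-labelled DNA beacon duplex, ATP-started. Timing: 1 h reaction at 25 °C, ATP-initiated. Technique: Cy5 fluorescence at 0 and 60 min, beacon hairpin quenching. Evaluation: % inhibition of unwinding. Replication: one well per compound.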
HCV core dimer: blocks dimerization of HCV core protein | TR-FRET GST/Flag-core106 dimerization, 1536-well | inhibition, % at 5 µM | actives 0.33% (n = 300,000) | AID 1899;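 active = inhibition above the mean of all tested compounds plus 3 SD, set per screening campaign, cut at about 45% in these data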
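System: GST-tagged and Flag-tagged HCV core protein residues 1-106 / Input: core106 proteins, GST 13.5 nM and Flag 17 nM / Buffer or medium: KF-containing HEPES buffer, pH 7.45, DTT, CHAPS, BSA / Probe or stimulus: Eu-anti-GST and XL665-anti-Flag labelled anti-tag antibodies / Schedule: 4 h, 22.5 °C incubation / Technique: TR-FRET 671 and 617 nm emission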
rCAG binder: binds r(CAG) RNA repeats | r(CAG) RNA repeat, TO-PRO-1 dye displacement fluorescence | inhibition, % at 3 µM | actives 1.3% (n = 370,000);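 active = inhibition above the plate cutoff, the mean of all test compounds on that plate plus 3 SD, cut at about 35% in these data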;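 also: 0% = DMSO alone and 100% = 100 µM mitoxantrone as full dye displacement; higher means more dye released from RNA so lower well fluorescence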
rCAG binder conf: r(CAG) RNA repeat binding, confirmation | shares compounds with rCAG binder | TO-PRO-1 dye displacement fluorescence | inhibition, % at 3 µM | actives 70% (n = 4,300) | AID 652065;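 active = inhibition above a per-plate cutoff, the mean inhibition of sample wells plus 3 SD, cut at about 35% in these data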;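 also: loss of TO-PRO-1 fluorescence as compound displaces dye from 1x1 AA loop RNA; 0% = DMSO only wells and 100% = 100 µM mitoxantrone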
DNA CAG counter: disrupts DNA CAG TO-PRO-1 complex, flagging rCAG hits | shares compounds with rCAG binder | d(CAG) DNA oligo TO-PRO-1 dye displacement, fluorescence | inhibition, % at 3 µM | actives 94% (n = 4,300) | AID 652068;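 active = inhibition above its plate's cutoff, the mean test-well inhibition plus 3 SD, cut at about 4.8% in these data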;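 also: 0% = DNA dye mix with DMSO and 100% = 100 µM mitoxantrone; hits displace the dye from DNA and so lower well fluorescence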
* marks the source's active call; other numbers are inactive results; · = no result shown.

SMILES	TAAR1 antagonist	TAAR1 ag	NS3 helicase inh	HCV core dimer	rCAG binder	rCAG binder conf	DNA CAG counter
CCOC(=O)c1sc(-n2[nH]c(C)cc2=O)nc1C	14	4	21	-1	78*	47*	13*
COC(=O)C12C=C3CC(C4CC4)=C3C(=O)N1Cc1[nH]c3ccccc3c1C2 (stereo not drawn)	·	·	·	·	6	·	·
COc1cc(NC(=O)C2CCCN(S(=O)(=O)c3ccc(Br)s3)C2)cc(OC)c1 (stereo not drawn)	·	·	·	·	13	·	·
O=C(O)c1cc(Cl)c(Cl)cc1C(=O)N(Cc1ccccc1)Cc1ccccc1	10	1	3	14	37*	45*	12*
Cc1ccc(C2(C)NC(=O)N(CC(=O)Nc3ccc4c(c3)OCO4)C2=O)cc1 (stereo not drawn)	7	17	10	2	1	·	·
O=c1nc2c(O)cccn2c2c1c(=O)[nH]c1ccccc12	-8	2	18	·	40*	2	-1
C=CCn1c(CCCNC(=O)C(C)(C)C)nc2ccccc21	-8	2	-8	-29	-3	·	·
O=C(Nc1ccccc1C(=O)O)c1cccc(N2C(=O)c3ccccc3C2=O)c1	-15	3	3	-3	35*	18	1
CCCCC[C@@H]1C=C(C(=O)O)[C@H](c2ccc(C)cc2)N1S(=O)(=O)c1ccc(C)cc1	-9	-2	·	·	74*	53*	18*
CCCN1CCN(CCCNC(=O)c2cc3c(=O)[nH]c4ccccc4c3s2)CC1	13	0	-1	0	3	·	·
CCCN(CCC)S(=O)(=O)c1ccc(C(=O)NCc2n[nH]c(=S)n2-c2ccc(Cl)c(Cl)c2)cc1	3	19	13	15	35*	29	7.0*
Cc1cc(N2CCNC[C@@H]2C)ccc1N1CCN(Cc2ccccc2)[C@@H](C)C1	-4	12	·	·	9	·	·
COc1ccc(S(=O)(=O)O)cc1P(=O)(c1ccccc1)c1ccccc1	-2	3	9	1	3	·	·
CCOC(=O)c1ccc(N2CSC3=C(C#N)C(c4ccc(OC)cc4OC)CC(=O)N3C2)cc1 (stereo not drawn)	7	-1	20	12	21	·	·
Cc1ccc(C2(C)NC(=O)N(CC(=O)Nc3ccc(S(=O)(=O)Nc4nccs4)cc3)C2=O)cc1 (stereo not drawn)	-1	2	·	4	51*	31	12*
CCN(Cc1ccccc1)S(=O)(=O)c1ccc(C(=O)Nc2nnc(C3CC3)o2)cc1	-20	4	·	7	45*	36*	12*
Cc1ccc(S(=O)(=O)NCCCc2ccc3c(c2)[C@]2(CCC[C@@H](OCc4ccccc4)[C@@H]2NC(=O)CCc2ccccc2)C(=O)N3Cc2ccccc2)cc1	·	·	·	·	11	·	·
Cc1ccc(C(=O)Nc2ccccc2C(=O)O)cc1S(=O)(=O)Nc1ccccc1	-41	2	16	18	67*	46*	15*
COc1cc(/C=N/n2c(-c3cc(-c4ccccc4)n[nH]3)n[nH]c2=S)ccc1OCc1ccccc1	·	·	·	·	58*	55*	26*
Cc1nc(Nc2nc(-c3ccccc3)cc(=O)[nH]2)nc2ccccc12	9	7	-3	3	37*	19	6.5*
COC(=O)[C@]12C[C@H](CC(=O)NCc3cccs3)C(=O)N(Cc3ccccc3)C1=C[C@H](C(C)C)O[C@@H]2C1CC1	-45	-3	·	·	1	·	·
COC(=O)[C@H]1C[C@@]2(C3C=CC=C3)c3ccccc3N[C@H]2N1	·	·	·	·	8	·	·
O=C(CCC1CCCCC1)Nc1cccc(C(=O)Nc2ccc(C(=O)O)cc2)c1	-7	1	22	-2	35*	27	5.5*
COc1ccc(CN=C(Nc2ccccc2)SC2CC(=O)N(C)C2=O)cc1 (stereo not drawn)	-4	11	-3	0	-5	·	·
Cc1ccc(C(=O)Nc2cccc([N+](=O)[O-])c2)cc1S(=O)(=O)Nc1ccc(NC(=O)c2ccccc2)cc1	3	1	-16	15	55*	41*	21*
SMILES	TAAR1 antagonist	TAAR1 ag	NS3 helicase inh	HCV core dimer	rCAG binder	rCAG binder conf	DNA CAG counter
CC1(C(=O)NS(=O)(=O)c2ccc3c(c2)CCO3)CCN1C(=O)c1ccccc1CCc1ccccc1 (stereo not drawn)	-10	2	·	·	42*	42*	11*
CCn1c(COc2ccc3ccccc3c2C)nnc1SCC(=O)Nc1cccc(C(=O)O)c1	-17	3	11	7	68*	60*	27*
O=C(CCc1nc(-c2ccccc2F)no1)NCCc1c[nH]c2ccccc12	·	·	·	·	3	·	·
O=C(Nc1ccccc1)Nc1nc(-c2ccccc2)cs1	16	6	-12	1	43*	12	15*
Cc1ccc(NC(=S)NNC(=O)CSc2nc3ccccc3c(=O)n2-c2ccc(Cl)cc2)cc1	·	·	·	·	57*	47*	22*
CCCCN1C[C@@H]2CSCCS(=O)(=O)N2C1=O	·	·	·	·	0	·	·
CC(C)=CCc1c(O)cc2c(c1O)C(=O)CC(c1ccccc1)O2 (stereo not drawn)	-4	1	·	-6	5	·	·
CCCCNS(=O)(=O)CC1NCc2cc(F)ccc21 (stereo not drawn)	·	·	·	·	1	·	·
Cc1cccc(C)c1NC(=O)Nc1nc(C(N)c2ccccc2Cl)cs1 (stereo not drawn)	8	13	·	·	15	·	·
O=[N+]([O-])c1ccc(S(=O)(=O)Nc2nc(-c3ccccc3)cs2)cc1	18	-1	-21	8	66*	41*	11*
Cc1ccccc1OCCn1ccnc1	3	1	-15	5	3	·	·
C=CCN1C(=O)[C@@H](CC(=O)NCCCOCCCC)[C@]2(C(=O)OC)CCCCC=C12	·	·	·	·	-2	·	·
CCN(CC)S(=O)(=O)c1ccc(S(=O)(=O)Nc2ccc3c(c2)oc2ccccc23)cc1	12	9	-7	9	56*	51*	18*
CCOC(=O)C1=C(C)N=c2sc(=Cc3ccc(OCC(=O)O)cc3)c(=O)n2C1c1ccc(Cl)cc1 (stereo not drawn)	10	5	·	·	83*	59*	26*
O=C(COC(=O)/C=C/c1ccco1)NCc1ccco1	16	1	3	19	8	·	·
O=c1[nH]ncc(N/N=C\c2cccnc2)c1Cl	-16	11	3	4	0	·	·
CC1(C)CC(=O)C(C2C3=C(CC(C)(C)CC3=O)OC3=C2C(=O)CC(C)(C)C3)=C(O)C1	-23	4	-9	1	44*	2	1
Cc1cccc(OCC(=O)Nc2cccc(C(=O)Nc3ccccc3C(=O)O)c2)c1	12	-2	31	6	71*	66*	29*
